Assay outcomes as filed in PubChem.
AHR activator = activators of human aryl hydrocarbon receptor; activation, % at 5 µM; P35869; 320,000 tested, 2.5% active; AID 2796; AHR-responsive luciferase reporter cells, luminescence; in the data active means activation above about 47%
HDAC3 inhib = blocks human histone deacetylase 3; recombinant HDAC3, fluorogenic peptide/trypsin coupled, fluorescence; 320,000 tested, 0.15% active; inhibition, % at 8.3 µM; O15379; in the data active means inhibition above about 26%, passing the limit was not always enough
Target sequence (O15379 whole entry, looked up): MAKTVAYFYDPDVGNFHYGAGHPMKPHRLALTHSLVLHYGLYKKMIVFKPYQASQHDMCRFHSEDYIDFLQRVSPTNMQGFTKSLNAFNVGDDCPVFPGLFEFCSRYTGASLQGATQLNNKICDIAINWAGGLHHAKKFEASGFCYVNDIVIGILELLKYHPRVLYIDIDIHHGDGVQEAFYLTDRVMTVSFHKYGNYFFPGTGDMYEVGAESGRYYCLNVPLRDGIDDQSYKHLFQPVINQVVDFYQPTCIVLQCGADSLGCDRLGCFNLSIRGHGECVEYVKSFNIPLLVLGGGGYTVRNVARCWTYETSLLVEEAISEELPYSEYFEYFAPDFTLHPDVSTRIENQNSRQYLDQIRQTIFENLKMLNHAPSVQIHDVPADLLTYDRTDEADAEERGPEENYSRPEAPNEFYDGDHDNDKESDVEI
CTSL1 counter = counter-screen for PFM18AAP inhibitors: inhibitors of F. hepatica cathepsin L1 | recombinant F. hepatica cathepsin L1, Z-Leu-Arg-MCA fluorescence | inhibition, % at 5.96 µM | 300,000 tested, 0.49% active;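 active means inhibition above the mean of all tested compounds plus 3 SD, set per screening campaign, cut at about 17% in these data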
SENP1 FRET inh = blocks the human SENP1 SUMO protease catalytic domain; AID 624204; Q9P0U3; inhibition, % at 10 µM; recombinant SENP1 catalytic domain, CyPet-SUMO1-YPet FRET cleavage; 360,000 tested, 0.21% active;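 active means inhibition at least 30% at 10 µM, raw YFP signal under a set limit, fluorescence ratio 0.5 to 1.5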
Target sequence (Q9P0U3 419-644 limits assumed): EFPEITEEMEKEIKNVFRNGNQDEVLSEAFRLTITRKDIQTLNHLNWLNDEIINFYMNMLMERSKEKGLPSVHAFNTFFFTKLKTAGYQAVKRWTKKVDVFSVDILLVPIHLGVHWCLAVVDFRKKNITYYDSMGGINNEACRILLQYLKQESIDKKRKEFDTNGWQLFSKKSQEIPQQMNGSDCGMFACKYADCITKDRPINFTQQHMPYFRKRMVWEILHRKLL
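Compound: 10 µM single point, 0.5% DMSO; Test system: hSENP1 catalytic domain, recombinant; Timing: 50 min reaction at room temperature; Technique: FRET, CFP and YFP emission; Control set: no-enzyme wells low, DMSO-plus-enzyme wells high control.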
PfM18AAP inh = blocks P. falciparum M18 aspartyl aminopeptidase; recombinant PfM18AAP, H-Glu-NHMec fluorogenic cleavage; inhibition, % at 7.35 µM; 290,000 tested, 1.2% active;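 active means inhibition above the campaign mean inhibition over all tested compounds plus 3 SD, cut at about 28% in these data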
GAA850 FXN act = activators of GAA850 frataxin (FXN) promoter. HEK293 lucGAA850 FXN promoter luciferase reporter, 24 h; percent of 10 µM SAHA response. activation, % at 6 µM. 360,000 tested, 0.56% active. AID 540364;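 active means activation above the average of all compounds screened plus 3 SD, cutoff fixed separately per campaign, cut at about 7.5% in these data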
AHR act cf = human AHR activation, confirmation; shares compounds with AHR activator; human cells, AHR-responsive luciferase reporter, luminescence; activation, % at 9 µM; 2,300 tested, 87% active; AID 2845; in the data active means activation above about 49%;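 further: HepG2 hepatoma cells carrying a DRE-driven firefly luciferase reporter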
PXR act counter = PXR activation, counter-screen for AHR activators | cell-based PXR reporter, luciferase luminescence | 2,300 tested, 88% active | shares compounds with AHR activator | activation, % at 11.6 µM; in the data active means activation above about 11%;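 further: human hepatoma DPX-2 cells expressing full-length human PXR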
Of the large screens only hits and unclear results are named; the others gave an inactive call (follow-up assays come after a bar, where shown). Sampled rows, rich in hits. Any-hit rate of the full collection: about 4.2%.

O=C(NNC(=O)c1ccccc1-n1cccc1)c1ccc(F)cc1	AHR activator 90 | AHR act cf 101 | PXR act counter 43
COn1c(C)c(C(C)=O)c2c3no[n+]([O-])c3ccc21	none
CCOC(=O)Nc1nnc(-c2ccccc2OC)s1	AHR activator 98.2 | AHR act cf 125.3 | PXR act counter 29.2
CCCOc1ccccc1-c1nc2c([nH]1)c(=O)[nH]c(=O)n2C	AHR activator 137.1 | AHR act cf 79.0 | PXR act counter 34.3
CC1CCC/C(=N/NC(=O)c2ccccc2-n2cccc2)C1 (centres undefined)	AHR activator 83 | AHR act cf inactive | PXR act counter 11
CCCNc1nc(Cl)nc(Nc2ccc(Cl)cc2)n1	AHR activator 127 | AHR act cf 91
O=C(CN1CCOCC1)Nc1nc2ccc(F)cc2s1	none
Cn1nnnc1SCC(=O)Nc1ccc2c(c1)OCCO2	HDAC3 inhib inconclusive
OCCC#Cc1c(-c2ccsc2)sc2ccccc12	AHR activator 86 | AHR act cf 62 | PXR act counter 13
Cc1ccccc1NC(=O)/C(C#N)=C\c1ccsc1	AHR activator 84, HDAC3 inhib inconclusive | AHR act cf 50 | PXR act counter 62
COc1ccc(N(CC(=O)NC2CCCCCC2)S(=O)(=O)c2ccc(C)cc2)cc1OC	none
CCc1ccc(N=Nc2ccc(O)c3[nH]cnc23)cc1	AHR activator 101, SENP1 FRET inh 76 (no result: CTSL1 counter, PfM18AAP inh) | AHR act cf 93 | PXR act counter 11
c1ccc(-c2csc(Nc3ccccn3)n2)cc1	AHR activator 139.1 | AHR act cf 131.0 | PXR act counter 15.9
CC1=C(C(=O)N(C(C)C)C(C)C)CC(CC(=O)NCCN2CCOCC2)C(=O)N1Cc1ccc(C(C)(C)C)cc1 (centres undefined)	none (no result: AHR activator, HDAC3 inhib, CTSL1 counter, PfM18AAP inh, GAA850 FXN act)
COC(=O)CCc1c(C)c(C(=O)c2ccc(F)cc2)c2ccccn12	none
CCOc1ccc(C(=O)Nc2cccc(C)n2)cc1	none
COc1ccc2c(c1)c(/C=N/Nc1nc3ccccc3[nH]1)c(C)n2C	AHR activator 97.8 | AHR act cf 62.8 | PXR act counter 40.4
COCCOC(=O)c1[nH]c2c(c1C)C(=O)CC(c1ccccc1)C2 (centres undefined)	AHR activator 115 | AHR act cf 56 | PXR act counter 124
NC(=O)c1c(NC(=O)c2ccccc2)sc2c1CCC2	AHR activator 125 | AHR act cf 146 | PXR act counter 24
Cc1cc(C(=O)N/N=C/c2ccc(C)s2)n[nH]1	AHR activator 97 | AHR act cf 89 | PXR act counter 24
O=C(Nc1cccc(-c2csc(Nc3ccc(Cl)cc3)n2)c1)c1ccccc1	AHR activator 93 (no result: PfM18AAP inh) | AHR act cf 95 | PXR act counter 22
COc1ccccc1S(=O)(=O)N(C)C[C@@H]1OCc2cn(nn2)CCCC(=O)N([C@@H](C)CO)C[C@H]1C	none (no result: AHR activator, HDAC3 inhib, CTSL1 counter, PfM18AAP inh)
O=c1cc(CSc2nnc3ccccn23)c2c(ccc3ccccc32)o1	AHR activator 84 | AHR act cf 65 | PXR act counter 29
Cc1nc(N2CCN(Cc3ccccc3)CC2)nc2c1CCC2	none
CCOC(=O)C(=O)N(C)c1c(CC)nc2c(OCc3cc(Cl)cc(Cl)c3)cccn12	none (no result: AHR activator, HDAC3 inhib, CTSL1 counter, PfM18AAP inh)
CC(C)[C@H](NC(=O)c1ccco1)C(=O)Nc1ccc(N2CCCCCC2)cc1	none (no result: AHR activator, HDAC3 inhib, CTSL1 counter, PfM18AAP inh)
CC[C@]12c3[nH]c4cc(-c5ccco5)ccc4c3CCN1C(=O)[C@@H](CC(=O)NCCN1CCOCC1)C[C@@H]2C(=O)N1CCN(C(=O)C2CC2)CC1	none (no result: AHR activator, HDAC3 inhib, CTSL1 counter, PfM18AAP inh)
Cc1cc(NC(=O)NC(=O)c2cccc(OC(F)(F)C(F)F)c2)n[nH]1	AHR activator 156.8 | AHR act cf 103.5 | PXR act counter 17.0
O=c1ccc(-c2ccc(S(=O)(=O)NCC3CCN(Cc4ccccc4F)CC3)s2)n[nH]1	none
CCc1c(C)sc(NC(=O)c2cccs2)c1C#N	AHR activator 89.6 | AHR act cf 90.0 | PXR act counter 39.0
COc1ccc(N(C)C(=O)CN(C)S(=O)(=O)c2ccc3c(c2)c(=O)n(C)c(=O)n3C)c(OC)c1	none
CSc1nc2c(=S)[nH]c(=S)[nH]c2s1	none (no result: AHR activator, HDAC3 inhib, CTSL1 counter, PfM18AAP inh, GAA850 FXN act)
NCCCn1c(C(=O)c2ccc(Cl)cc2)c2ccc(C(F)(F)F)cc2[n+]1[O-]	AHR activator 100.3 (no result: PfM18AAP inh) | AHR act cf 103.6 | PXR act counter 28.9
CC1(C(=O)NCc2ccccc2)CSCC(=O)N1Cc1cccs1 (centres undefined)	none (no result: AHR activator, HDAC3 inhib, CTSL1 counter, PfM18AAP inh, GAA850 FXN act)
O=C(c1ccc(Cl)c(S(=O)(=O)N2CCCCC2)c1)N1CCN(Cc2ccccc2)CC1	none
COc1ccc(NC(=O)c2cnc(SC)nc2)cc1	none
O=C(N/N=C/c1c[nH]c2ccccc12)c1cc(Cl)ccc1O	AHR activator 148 | AHR act cf 113 | PXR act counter inactive
Nc1cccc(Nc2ncnc3ccccc23)c1	AHR activator 152.1 | AHR act cf 65.5
O=C(CCc1nc2ccccc2s1)Nc1ccccc1	none
CC(C)NC(=O)COc1ccc(S(=O)(=O)N2CCOCC2)cc1	none
COc1cc(-c2ccc3sc(-c4ccsc4)c(C#CCO)c3c2)cc(OC)c1OC	AHR activator 80 (no result: CTSL1 counter, PfM18AAP inh) | AHR act cf 61 | PXR act counter 13
CCc1ccc2oc(-c3cccc(N)c3)nc2c1	AHR activator 83 | AHR act cf 90 | PXR act counter 12
Cc1c(C(=O)Nc2ccc(N3CCOCC3)cc2)oc2ccccc12	AHR activator 85.3 | AHR act cf 130.9 | PXR act counter 19.3
COc1ccc2nc(NC(=O)c3ccccc3O)sc2c1	AHR activator 130 | AHR act cf inactive | PXR act counter 33
CCNC(=O)C1(C)CCN(C(=O)c2ccccc2OC)C1 (centres undefined)	none (no result: AHR activator, HDAC3 inhib, CTSL1 counter, PfM18AAP inh)
COC(C(=O)Nc1ccnn1C1CCN(Cc2nccs2)CC1)c1ccccc1 (centres undefined)	none
O=C(Nc1cccc(C(=O)Nc2ccc(Cl)cn2)c1)c1ccccc1	AHR activator 82 | AHR act cf inactive | PXR act counter 19
Cc1cc2c(C)nc(-c3ccccc3)nc2o1	AHR activator 116 | AHR act cf 159 | PXR act counter 39
CCOc1cccc2sc(NC(=O)c3ccc(Br)s3)nc12	AHR activator 97 | AHR act cf inactive | PXR act counter 13
CCN(Cc1ccccc1)c1ccc(/C=C(\C#N)c2ccccn2)cc1	AHR activator 86 | AHR act cf 70 | PXR act counter 44
